Data: ChEMBL document CHEMBL1155808, “Antitumor activity of bis-indole derivatives” (J Med Chem, 2008)
pIC50: −log10 of the molar value. Where a name gives a salt, the structure may show the parent alone. Activity calls are given as the source filed them. No cut-off for these calls is given here.

Tests used:
Mo7e = assay: Antiproliferative activity against human Mo7e cells after 48 hrs by MTT assay; type: functional, cell-based
[1] = Cytotoxicity against human prostate cancer cells; type: functional; settings: Cancer cell lines; for CC50: read-out: pLC50 (the source's name) (converted); for TGI: read-out: pTGI (converted)
Method in brief: (§1)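 NCI 60-cell-line human tumour screen, with subpanels for leukemia, melanoma, lung, colon, kidney, ovary, breast, prostate and CNS. Compounds were dissolved in DMSO and tested at five ten-fold dilutions, highest 10^-4 M (10^-3 M for some). Endpoints were GI50, TGI and LC50, reported as negative log molar. Some compounds were assayed once, others two or three times.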

[2] = Inhibition of plasma membrane electron transport pathway in human HL60 cells at 200 uM by WST1 reduction assay; type: cell-based; settings: HL-60
[3] = Cytotoxicity against human breast cancer cells; type: functional; settings: Cancer cell lines; for TGI: read-out: pTGI (converted); for CC50: read-out: pLC50 (the source's name) (converted)
Method in brief: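 MTT cytotoxicity assay in breast cancer cell lines; proliferation expressed as percent growth inhibition relative to vehicle-treated control cells; IC50 reported.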

[4] = Cytotoxicity against human Non-small cell lung carcinoma cells; type: functional; settings: for TGI: read-out: pTGI (converted); for CC50: read-out: pLC50 (the source's name) (converted); method in brief: as §1
[5] = Cytotoxicity against human central nervous system cancer cells; type: functional; settings: Cancer cell lines; for CC50: read-out: pLC50 (the source's name) (converted); for TGI: read-out: pTGI (converted); method in brief: as §1
B1647 = assay: Antiproliferative activity against human B1647 cells after 48 hrs by MTT assay; type: functional, cell-based
[6] = Inhibition of plasma membrane electron transport pathway in human HL60 cells by WST1 reduction assay; type: cell-based; settings: HL-60
Method in brief: (§2)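 Cells at 10^5 per well in 0.1 ml pretreated 30 min with compound in DMSO (<0.1% final), then WST-1/mPMS added (final 500 µM and 20 µM); WST-1 reduction followed in real time at 450 nm; averages ± S.E.M. of four independent experiments.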

HEL = assay: Antiproliferative activity against human HEL cells after 48 hrs by MTT assay; type: functional, cell-based
[7] = Inhibition of plasma membrane electron transport pathway in mitochondrial gene-knockout human HL60p'0 cells by WST1 reduction assay; method in brief: as §2
[8] = Cytotoxicity against human colon cancer cells; type: functional; settings: Cancer cell lines; for TGI: read-out: pTGI (converted); for CC50: read-out: pLC50 (the source's name) (converted); method in brief: as §1
[9] = Cytotoxicity against human ovarian cancer cells; type: functional; settings: Cancer cell lines; for TGI: read-out: pTGI (converted); for CC50: read-out: pLC50 (the source's name) (converted)
[10] = Cytotoxicity against human melanoma cells; type: functional; settings: Melanoma cell; for CC50: read-out: pLC50 (the source's name) (converted); for TGI: read-out: pTGI (converted)
[11] = Cytotoxicity against human renal cancer cells; type: functional; settings: Cancer cell lines; for CC50: read-out: pLC50 (the source's name) (converted); for TGI: read-out: pTGI (converted); method in brief: as §1
[12] = Cytotoxicity against human leukemia cells; type: functional; settings: Leukemia cell; for CC50: read-out: pLC50 (the source's name) (converted); for TGI: read-out: pTGI (converted); method in brief: as §1

| Structure (SMILES) | Activity (Mo7e) | GI50 [1] | GI50 [3] | TGI [3] | GI50 [4] | TGI [4] | GI50 [5] | CC50 [5] | TGI [5] | Activity (B1647) | pIC50 [6] | Activity (HEL) | pIC50 [7] | GI50 [8] | TGI [8] | GI50 [9] | GI50 [10] | CC50 [10] | GI50 [11] | GI50 [12] | further results |
| --- | --- | --- | --- | --- | --- | --- | --- | --- | --- | --- | --- | --- | --- | --- | --- | --- | --- | --- | --- | --- | --- |
| CN1C(=O)/C(=C/c2cccc(/C=C3/C(=O)N(C)c4ccccc43)n2)c2ccccc21 | Active | 13.5 µM | 8.91 µM | 33.1 µM | 12 µM | 30.2 µM | 7.59 µM | 50.1 µM | 29.5 µM | Active | < 3.93 | Active | < 3.93 | 10 µM | 28.2 µM | 10 µM | 4.9 µM | 43.7 µM | 10 µM | 3.09 µM | Activity [2]: inactive; TGI [9]: 29.5 µM; TGI [10]: 22.4 µM; CC50 [11]: 46.8 µM; TGI [11]: 23.4 µM |
| COc1ccc2c(c1)/C(=C\c1cccc(/C=C3/C(=O)N(C)c4ccc(OC)cc43)n1)C(=O)N2C |  | 2.09 µM | 1.62 µM |  | 2.45 µM | 19.1 µM | 3.24 µM |  | 14.8 µM |  |  |  |  | 1.45 µM | 3.39 µM | 2.57 µM | 1.05 µM | 8.91 µM | 1.51 µM | 38 µM | CC50 [3]: 63.1 µM; CC50 [4]: 74.1 µM; CC50 [8]: 11.7 µM; TGI [10]: 3.8 µM; CC50 [11]: 20.9 µM; TGI [11]: 5.25 µM |
| O=C(O)CCC(=O)c1ccc2c(c1)/C(=C\c1cccc(/C=C3/C(=O)Nc4ccc(C(=O)CCC(=O)O)cc43)n1)C(=O)N2 |  |  |  |  |  |  | 30.2 µM |  | 61.7 µM |  |  |  |  |  |  |  |  |  |  | 15.5 µM |  |
| O=C1Nc2ccc(C(=O)O)cc2/C1=C\c1cccc(/C=C2/C(=O)Nc3ccc(C(=O)O)cc32)n1 | Active |  |  |  |  |  | 72.4 µM |  | 87.1 µM | Active | < 3.93 | Active | < 3.93 |  |  |  |  |  |  | 6.17 µM | Activity [2]: inactive; CC50 [12]: 34.7 µM; TGI [12]: 21.4 µM |
| O=C1Nc2cc(Cl)ccc2/C1=C\c1cccc(/C=C2/C(=O)Nc3cc(Cl)ccc32)n1 | Active | 3.39 µM | 2.29 µM | 13.5 µM | 3.72 µM | 14.8 µM | 2.24 µM | 36.3 µM | 7.76 µM | Active | < 3.93 | Active | < 3.93 | 1.74 µM | 4.9 µM | 3.02 µM | 1.78 µM | 21.4 µM | 1.07 µM | 1.45 µM | CC50 [1]: 70.8 µM; TGI [1]: 40.7 µM; CC50 [3]: 52.5 µM; CC50 [4]: 57.5 µM; CC50 [8]: 25.1 µM; CC50 [9]: 63.1 µM; TGI [9]: 19.5 µM; TGI [10]: 6.17 µM; CC50 [11]: 20 µM; TGI [11]: 3.31 µM; CC50 [12]: 95.5 µM; TGI [12]: 8.13 µM |
| Cc1cc2c(cc1O)/C(=C\c1cccc(/C=C3/C(=O)Nc4cc(C)c(O)cc43)n1)C(=O)N2 | Active | 66.1 µM | 70.8 µM | 87.1 µM | 85.1 µM |  |  |  |  | Active | < 3.93 | Active | < 3.93 | 72.4 µM |  | 75.9 µM | 87.1 µM |  | 67.6 µM | 27.5 µM |  |
| O=C1Nc2ccc(S(=O)(=O)O)cc2/C1=C\c1cccc(/C=C2/C(=O)Nc3ccc(S(=O)(=O)O)cc32)n1 |  |  |  |  |  |  |  |  |  |  |  |  |  |  |  |  | 95.5 µM |  | 85.1 µM | 93.3 µM |  |
| CC(=O)n1c(=O)/c(=C/c2c[nH]c3ccccc23)n(C(C)=O)c(=O)/c1=C/c1c[nH]c2ccccc12 | Active |  | 66.1 µM |  | 85.1 µM |  | 75.9 µM |  |  | Active | < 3.93 | Active | < 3.93 |  |  | 79.4 µM | 87.1 µM |  | 29.5 µM | 93.3 µM | Activity [2]: inactive |
| O=C1Nc2ccccc2/C1=c1/[nH]c(=O)/c(=C2/C(=O)Nc3ccccc32)[nH]c1=O |  |  | 85.1 µM |  | 85.1 µM |  | 74.1 µM |  |  |  |  |  |  |  |  | 97.7 µM |  |  | 83.2 µM |  |  |
| O=c1[nH]/c(=C\c2c[nH]c3ccccc23)c(=O)[nH]/c1=C\c1c[nH]c2ccccc12 | Active |  | 64.6 µM |  | 97.7 µM |  | 64.6 µM |  |  | Active | < 3.93 | Active | < 3.93 |  |  |  | 55 µM |  | 70.8 µM |  | Activity [2]: inactive |
| O=C1Nc2ccc(F)cc2/C1=C\c1cccc(/C=C2/C(=O)Nc3ccc(F)cc32)n1 | Active | 3.47 µM | 2.95 µM | 14.5 µM | 7.24 µM | 26.3 µM | 3.8 µM | 53.7 µM | 11.5 µM | Active | < 3.93 | Active | < 3.93 | 2.14 µM | 5.37 µM | 4.17 µM | 2.04 µM | 36.3 µM | 4.17 µM | 1.17 µM | CC50 [1]: 74.1 µM; TGI [1]: 12.3 µM; CC50 [3]: 50.1 µM; CC50 [4]: 79.4 µM; CC50 [8]: 39.8 µM; CC50 [9]: 81.3 µM; TGI [10]: 4.9 µM; CC50 [11]: 51.3 µM; TGI [11]: 12.9 µM; TGI [12]: 7.76 µM |
| O=C1Nc2ccc(Br)cc2/C1=C\c1cccc(/C=C2/C(=O)Nc3ccc(Br)cc32)n1 |  | 6.46 µM | 6.17 µM | 18.2 µM | 11 µM | 28.2 µM | 3.72 µM | 40.7 µM | 14.1 µM |  |  |  |  | 10.5 µM | 24.5 µM | 9.77 µM | 10 µM | 52.5 µM | 7.94 µM |  | CC50 [1]: 55 µM; TGI [1]: 20.9 µM; CC50 [3]: 53.7 µM; CC50 [4]: 63.1 µM; CC50 [8]: 52.5 µM; CC50 [9]: 58.9 µM; TGI [9]: 25.7 µM; TGI [10]: 23.4 µM; CC50 [11]: 51.3 µM; TGI [11]: 21.9 µM |
| CN(C)c1ccc2c(c1)/C(=C\c1cccc(/C=C3/C(=O)Nc4ccc(N(C)C)cc43)n1)C(=O)N2 | Active | 3.55 µM | 6.03 µM | 69.2 µM | 5.25 µM | 43.7 µM | 4.37 µM | 89.1 µM | 44.7 µM | Active | < 3.93 | Active | < 3.93 | 6.76 µM | 38.9 µM | 7.59 µM | 4.37 µM | 60.3 µM | 8.71 µM | 2.34 µM | TGI [1]: 29.5 µM; Activity [2]: inactive; TGI [10]: 30.2 µM; TGI [12]: 9.55 µM |
| COc1cc2c(cc1C)NC(=O)/C2=C/c1cccc(/C=C2/C(=O)Nc3cc(C)c(OC)cc32)n1 | Active | 33.9 µM | 74.1 µM | 93.3 µM | 83.2 µM |  | 89.1 µM |  |  | Active | < 3.93 | Active | < 3.93 | 49 µM |  | 89.1 µM | 79.4 µM |  | 52.5 µM | 4.37 µM | CC50 [12]: 91.2 µM; TGI [12]: 60.3 µM |
| CC[C@]1(O)C[C@H]2CN(CCc3c([nH]c4ccccc34)[C@@](C(=O)OC)(c3cc4c(cc3OC)N(C=O)[C@H]3[C@@](O)(C(=O)OC)[C@H](OC(C)=O)[C@]5(CC)C=CCN6CC[C@]43[C@@H]65)C2)C1 [VINCRISTINE SULFATE] |  | 0.126 µM | 0.316 µM |  | 0.251 µM |  | 0.126 µM | 200 µM |  |  |  |  |  | 0.1 µM |  | 0.316 µM | 0.158 µM |  | 0.316 µM | 0.1 µM | CC50 [1]: 316 µM; CC50 [3]: 316 µM; CC50 [8]: 79.4 µM; CC50 [9]: 316 µM; CC50 [11]: 251 µM; CC50 [12]: 631 µM |
| COc1ccc2[nH]cc(/C=c3\[nH]c(=O)/c(=C/c4c[nH]c5ccc(OC)cc45)[nH]c3=O)c2c1 |  |  | 79.4 µM |  |  |  |  |  |  |  |  |  |  |  |  | 89.1 µM | 72.4 µM |  |  |  |  |
| O=C1Nc2ccccc2/C1=C\c1cccc(/C=C2/C(=O)Nc3ccccc32)n1 |  | 0.631 µM | 0.49 µM |  | 0.813 µM | 3.16 µM | 0.575 µM | 7.08 µM | 1.82 µM |  |  |  |  | 0.282 µM | 0.776 µM | 0.589 µM | 0.302 µM | 4.68 µM |  | 0.234 µM | CC50 [1]: 24.5 µM; TGI [1]: 2.69 µM; CC50 [3]: 57.5 µM; CC50 [4]: 22.4 µM; CC50 [8]: 6.46 µM; CC50 [9]: 6.61 µM; TGI [9]: 1.78 µM; TGI [10]: 0.933 µM; CC50 [11]: 5.37 µM; TGI [11]: 1.62 µM; TGI [12]: 1.95 µM |
